According to ChEMBL document CHEMBL3244187, “Structure--activity relationships in cephalosporins prepared from penicillins. 2. Analogues of cephalexin substituted in the 3-methyl group” (J Med Chem, 1977):
In brackets after ≈: the same amount, converted by molar mass. Activity calls are given as the source filed them. The rule behind the calls is not given here.

Columns and labels:
Staphylococcus aureus [1] = assay: Antibacterial activity against Staphylococcus aureus Smith infected in sc dosed mouse administered 1 hr post infection; format: functional
Procedure, shortened: (§1)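 Infected mice were treated subcutaneously or orally. Protection is expressed as CD50 in mg/kg, as the total dose given.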

[2] = Drug level in mouse blood at 50 mg/kg, sc after 10 mins by microbiological assay; format: ADME, organism-based; parameters: dose 50 mg/kg, route subcutaneous; settings: read-out: Drug uptake
Procedure, shortened: (§2)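 Mice given a single 50 mg/kg dose by the route in the line. Groups of five killed at each time point and blood taken from the cut axilla, heparinized and stored at 4 °C. Blood assayed the same day by large-plate microbiological assay with Sarcina lutea NCTC 8340, overnight at 30 °C. Standards made in mouse blood, with pH 7.2 phosphate-buffered saline as diluent.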

Proteus mirabilis [3] = assay: Antibacterial activity against Proteus mirabilis 13 infected in sc dosed mouse administered 1 hr and 5 hrs post infection; format: functional; procedure, shortened: as §1
[4] = Drug level in mouse blood at 50 mg/kg, iv after 4 hrs by microbiological assay; format: ADME, organism-based; parameters: dose 50 mg/kg, route intravenous; settings: read-out: Drug uptake; procedure, shortened: as §2
Proteus mirabilis [5] = assay: Antibacterial activity against Proteus mirabilis 13 infected in sc dosed mouse administered 1 hr post infection; format: functional; procedure, shortened: as §1
Escherichia coli [6] = assay: Antibacterial activity against Escherichia coli 8 infected in po dosed mouse administered 1 hr and 5 hrs post infection; format: functional; procedure, shortened: as §1
[7] = Drug level in mouse blood at 50 mg/kg, iv after 10 mins by microbiological assay; format: ADME, organism-based; parameters: dose 50 mg/kg, route intravenous; settings: read-out: Drug uptake; procedure, shortened: as §2
[8] = Drug level in mouse blood at 50 mg/kg, sc after 4 hrs by microbiological assay; format: ADME, organism-based; parameters: dose 50 mg/kg, route subcutaneous; settings: read-out: Drug uptake; procedure, shortened: as §2
[9] = Drug level in mouse blood at 50 mg/kg, po after 10 mins by microbiological assay; format: ADME, organism-based; parameters: dose 50 mg/kg, route oral; settings: read-out: Drug uptake; procedure, shortened: as §2
[10] = Drug level in mouse blood at 50 mg/kg, po after 20 mins by microbiological assay; format: ADME, organism-based; parameters: dose 50 mg/kg, route oral; settings: read-out: Drug uptake; procedure, shortened: as §2
Staphylococcus aureus [11] = assay: Antibacterial activity against Staphylococcus aureus Smith infected in po dosed mouse administered 1 hr and 5 hrs post infection; format: functional; procedure, shortened: as §1
Staphylococcus aureus [12] = assay: Antibacterial activity against Staphylococcus aureus Smith infected in po dosed mouse administered 1 hr post infection; format: functional; procedure, shortened: as §1
[13] = Drug level in mouse blood at 50 mg/kg, po after 4 hrs by microbiological assay; format: ADME, organism-based; parameters: dose 50 mg/kg, route oral; settings: read-out: Drug uptake; procedure, shortened: as §2
Klebsiella aerogenes = assay: Antibacterial activity against Klebsiella aerogenes after 18 hrs by serial dilution method; format: functional
Procedure, shortened: (§3)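 MICs by serial dilution on nutrient agar. Inoculum 0.001 mL of undiluted overnight broth culture. Plates incubated at 37 °C for 18 h before reading.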

[14] = Drug level in mouse blood at 50 mg/kg, sc after 2 hrs by microbiological assay; format: ADME, organism-based; parameters: dose 50 mg/kg, route subcutaneous; settings: read-out: Drug uptake; procedure, shortened: as §2
Escherichia coli [15] = assay: Antibacterial activity against Escherichia coli 8 infected in sc dosed mouse administered 1 hr and 5 hrs post infection; format: functional; procedure, shortened: as §1
[16] = Drug level in mouse blood at 50 mg/kg, iv after 20 mins by microbiological assay; format: ADME, organism-based; parameters: dose 50 mg/kg, route intravenous; settings: read-out: Drug uptake; procedure, shortened: as §2
Staphylococcus aureus [17] = assay: Antibacterial activity against Staphylococcus aureus Smith infected in sc dosed mouse administered 1 hr and 5 hrs post infection; format: functional; procedure, shortened: as §1
[18] = Drug level in mouse blood at 50 mg/kg, po after 30 mins by microbiological assay; format: ADME, organism-based; parameters: dose 50 mg/kg, route oral; settings: read-out: Drug uptake; procedure, shortened: as §2
Escherichia coli [19] = assay: Antibacterial activity against Escherichia coli 8 infected in sc dosed mouse administered 1 hr post infection; format: functional; procedure, shortened: as §1
Escherichia coli [20] = assay: Antibacterial activity against Escherichia coli 8 infected in po dosed mouse administered 1 hr post infection; format: functional; procedure, shortened: as §1
[21] = Drug level in mouse blood at 50 mg/kg, iv after 30 mins by microbiological assay; format: ADME, organism-based; parameters: dose 50 mg/kg, route intravenous; settings: read-out: Drug uptake; procedure, shortened: as §2
[22] = Drug level in mouse blood at 50 mg/kg, iv after 1 hr by microbiological assay; format: ADME, organism-based; parameters: dose 50 mg/kg, route intravenous; settings: read-out: Drug uptake; procedure, shortened: as §2
[23] = Drug level in mouse blood at 50 mg/kg, sc after 20 mins by microbiological assay; format: ADME, organism-based; parameters: dose 50 mg/kg, route subcutaneous; settings: read-out: Drug uptake; procedure, shortened: as §2
[24] = Drug level in mouse blood at 50 mg/kg, sc after 30 mins by microbiological assay; format: ADME, organism-based; parameters: dose 50 mg/kg, route subcutaneous; settings: read-out: Drug uptake; procedure, shortened: as §2
Pseudomonas aeruginosa = assay: Antibacterial activity against cephalosporin-resistant Pseudomonas aeruginosa after 18 hrs by serial dilution method; format: functional, organism-based
Procedure, shortened: (§4)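 MICs by serial dilution on nutrient agar. Inoculum 0.001 mL of undiluted overnight broth culture. Plates incubated 18 h at 37 °C before reading. The S. aureus Russell strain produces β-lactamase and resists benzylpenicillin.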

Morganella morganii = assay: Antibacterial activity against cephalosporin-resistant Proteus morganii after 18 hrs by serial dilution method; format: functional, organism-based; procedure, shortened: as §4
[25] = Drug metabolism in mouse assessed as metabolite level in urine by Sarcina lutea antibacterial assay; format: ADME
Procedure, shortened: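 Urine from dosed mice run on paper strip chromatography in butanol-ethanol-water (4:1:5). Active zones located on agar plates seeded with Sarcina lutea.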

[26] = Drug level in mouse blood at 50 mg/kg, sc after 1 hr by microbiological assay; format: ADME, organism-based; parameters: dose 50 mg/kg, route subcutaneous; settings: read-out: Drug uptake; procedure, shortened: as §2
[27] = Drug level in mouse blood at 50 mg/kg, po after 2 hrs by microbiological assay; format: ADME, organism-based; parameters: dose 50 mg/kg, route oral; settings: read-out: Drug uptake; procedure, shortened: as §2
Enterobacter cloacae = assay: Antibacterial activity against cephalosporin-resistant Enterobacter cloacae after 18 hrs by serial dilution method; format: functional, organism-based; procedure, shortened: as §4
[28] = Drug level in mouse blood at 50 mg/kg, iv after 2 hrs by microbiological assay; format: ADME, organism-based; parameters: dose 50 mg/kg, route intravenous; settings: read-out: Drug uptake; procedure, shortened: as §2
[29] = Drug level in mouse blood at 50 mg/kg, po after 1 hr by microbiological assay; format: ADME, organism-based; parameters: dose 50 mg/kg, route oral; settings: read-out: Drug uptake; procedure, shortened: as §2
Staphylococcus aureus [30] = assay: Antibacterial activity against beta-lactamase producing benzylpenicillin-resistant Staphylococcus aureus Russell after 18 hrs by serial dilution method; format: functional; procedure, shortened: as §4
Salmonella typhi = assay: Antibacterial activity against Salmonella typhi after 18 hrs by serial dilution method; format: functional, Salmonella enterica subsp. enterica serovar Typhi; settings: Salmonella enterica; procedure, shortened: as §4
Shigella sonnei = assay: Antibacterial activity against Shigella sonnei after 18 hrs by serial dilution method; format: functional; procedure, shortened: as §3
[31] = Drug level in mouse blood at 50 mg/kg, po after 15 mins by microbiological assay
Escherichia coli [32] = assay: Antibacterial activity against Escherichia coli after 18 hrs by serial dilution method; format: functional; procedure, shortened: as §3
Staphylococcus aureus [33] = assay: Antibacterial activity against Staphylococcus aureus Oxford after 18 hrs by serial dilution method; format: functional; procedure, shortened: as §3
Proteus mirabilis [34] = assay: Antibacterial activity against Proteus mirabilis after 18 hrs by serial dilution method; format: functional; procedure, shortened: as §3

SMILES	CD50 (Staphylococcus aureus [1]) [mg/kg]	concentration at 10 min [2] [ng/mL]	CD50 (Proteus mirabilis [3]) [mg/kg]	CD50 (Proteus mirabilis [5]) [mg/kg]	CD50 (Escherichia coli [6]) [mg/kg]	concentration at 4 h [8] [ng/mL]	CD50 (Staphylococcus aureus [11]) [mg/kg]	CD50 (Staphylococcus aureus [12]) [mg/kg]	concentration at 4 h [13] [ng/mL]	MIC (Klebsiella aerogenes) [µg/mL]	concentration at 2 h [14] [ng/mL]	CD50 (Escherichia coli [15]) [mg/kg]	CD50 (Staphylococcus aureus [17]) [mg/kg]	concentration at 0.5 h [18] [ng/mL]	CD50 (Escherichia coli [19]) [mg/kg]	CD50 (Escherichia coli [20]) [mg/kg]	concentration at 20 min [23] [ng/mL]	concentration at 0.5 h [24] [ng/mL]	concentration at 1 h [26] [ng/mL]	concentration at 2 h [27] [ng/mL]	other results
N[C@@H](C(=O)N[C@@H]1C(=O)N2C(C(=O)O)=C(Cc3ccc(C(=O)O)cc3)CS[C@H]12)c1ccccc1	1.25	75200	19	14	2000	9300	28	17	1900	2.5 (≈ 5.35 µM)	22000	60	1.8	1600	130	>1000	87400	68800	48000	2300	concentration at 4 h [4]: 2400 ng/mL; concentration at 10 min [7]: 70300 ng/mL; concentration at 10 min [9]: < 1000 ng/mL; concentration at 20 min [10]: < 1000 ng/mL; concentration at 20 min [16]: 48200 ng/mL; concentration at 0.5 h [21]: 39200 ng/mL; concentration at 1 h [22]: 25400 ng/mL; Activity (Pseudomonas aeruginosa): inactive; Activity (Morganella morganii): inactive; Drug metabolism [25]: metabolite_detected; Activity (Enterobacter cloacae): inactive; concentration at 2 h [28]: 4500 ng/mL; concentration at 1 h [29]: 2400 ng/mL
CC1=C(C(=O)O)N2C(=O)[C@@H](NC(=O)[C@H](N)c3ccccc3)[C@H]2SC1 [CEPHALEXIN ANHYDROUS]	0.46	27000	84	64	17	< 150	0.38	0.25	560	5 (≈ 14.4 µM)	420	17	1	21700	7.4	8.5	20500	13300	3000	2500	MIC (Staphylococcus aureus [30]): 5 µg/mL (≈ 14.4 µM); MIC (Salmonella typhi): 5 µg/mL (≈ 14.4 µM); MIC (Shigella sonnei): 5 µg/mL (≈ 14.4 µM); concentration at 0.25 h [31]: 23900 ng/mL; MIC (Escherichia coli [32]): 12.5 µg/mL (≈ 36 µM); MIC (Staphylococcus aureus [33]): 1.25 µg/mL (≈ 3.6 µM); MIC (Proteus mirabilis [34]): 12.5 µg/mL (≈ 36 µM); concentration at 1 h [29]: 8300 ng/mL
